The test system of data set [1] is Human immunodeficiency virus 1. Nature of the data set: Antiviral activity against HIV1 NL4-3 infected in human MT4 cells assessed as p24 antigen level after 4 days by ELISA. In kind it is functional, organism-based. Conditions: Human immunodeficiency virus 1, NL4-3, MT4, 96 h. The method, boiled down: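 MT-4 cells infected with HIV-1 NL4-3 variants at MOI 0.01; supernatants harvested day 4 post-infection for p24 antigen capture ELISA. IC50 is the concentration inhibiting replication by 50%; values are averages of at least three separate experiments.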
A general note: In an ELISA, binding on a coated surface is turned into a signal by an enzyme label.

Data set [2] concerns Human immunodeficiency virus 1. The data set can be described thus: Antiviral activity against HIV1 infected in human TZM-bl cells assessed as reduction of viral entry after 48 hrs by luciferase reporter gene assay. In kind it is functional, organism-based. Put shortly:
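Single-round infection of TZM-bl cells (HeLa clone expressing CD4/CCR5 with HIV-1 LTR-driven firefly luciferase) with HIV-1 at 200 TCID50 mixed with test samples. After 48 h, medium was replaced with Bright-Glo reagent and luminescence read. IC50 is the concentration giving 50% RLU reduction versus virus-control wells after background subtraction.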

Data set [3] concerns Human immunodeficiency virus 1. Nature of the data set: Ratio of bevirimat IC50 to compound IC50 for HIV1 NL4-3 infected in human MT4 cells. In kind it is functional. Put shortly:
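MT-4 cells were infected with HIV-1 NL4-3 at MOI 0.01. Day-4 supernatant p24 was measured by ELISA. IC50 is the concentration giving 50% inhibition of replication, from averages of at least three separate experiments. The ratio divides the bevirimat IC50 by the compound IC50, both from this assay.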

The test system of a further data set is Liver microsomes. Nature of the data set: Half life in human liver microsomes at 1 uM. In kind it is ADME, Microsome. Put shortly: (§1)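 Pooled human liver microsomes at 0.1 mg/mL in 0.1 M potassium phosphate pH 7.4 with 5 mM MgCl2. Compound at 1 μM final; reaction started with 1.0 mM NADPH (final) at 37 °C, duplicate incubations. Quenched with ice-cold acetonitrile at 0, 5, 15, 30, 60 min. Parent measured by LC-ESI-MS (SIM), remaining percentage relative to 0 min. t1/2 = 0.693/k from log-linear slope.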

The subject of the next data set is MT4. The data set can be described thus: Cytotoxicity against human MT4 cells after 2 days. In kind it is cell-based. The note with it: mt4, 48 h.
For data set [4], the system named is Human immunodeficiency virus 1. Nature of the data set: Antiviral activity against HIV1 infected in human TZM-bl cells assessed as reduction of viral […] after 48 hrs by luciferase reporter gene assay. In kind it is functional, organism-based. The method, boiled down: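 Single-round infection of TZM-bl cells (HeLa clone expressing CD4 and CCR5, HIV-1 LTR-driven firefly luciferase) with HIV-1 at 200 TCID50 mixed with samples. Luminescence read after 48 h. IC50 is the concentration giving 50% lower RLU than virus control wells, after subtracting background RLU.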
(Reporter assays use an easily measured gene product as a stand-in for the process of interest.)

A short description of data set [5]: Metabolic stability in human liver microsomes assessed as compound remaining at 1 uM after 60 mins by HPLC-MS analysis. In kind it is ADME, Microsome. Conditions: read-out: Stability. The method, boiled down:
as §1
On the technique in general: Liver microsomes are vesicles of endoplasmic reticulum, rich in cytochrome P450 enzymes.

The nature of data set [6]: Therapeutic index, ratio of CC50 for human MT4 cells to IC50 for HIV-1 NL4-3. In kind it is cell-based. Conditions: read-out: Ratio CC50/IC50. Put shortly:
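TI calculated as CC50 (mock-infected MT-4 growth, 2 days) divided by IC50 (HIV-1 NL4-3 replication in MT-4 cells, p24 ELISA at day 4).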

The species entered for the next data set is Homo sapiens. The data set can be described thus: Elimination half life in human. In kind it is ADME, organism-based. Conditions: in vivo.

These results are taken from ChEMBL document CHEMBL2176886, “Anti-AIDS agents 90. novel C-28 modified bevirimat analogues as potent HIV maturation inhibitors” (J Med Chem, 2012).

As a reminder, the IC50 is the concentration needed to halve the response being measured. What is called CC50 is the concentration that lowers cell viability or growth by half. A low value points to harm at low concentration.

Activity calls are given as the source filed them. No cut-off for these calls is given here.

As for `C=C(C)[C@@H]1CC[C@]2(C(=O)N3CCN(CCCCC(=O)O)CC3)CC[C@]3(C)[C@H](CC[C@@H]4[C@@]5(C)CC[C@H](OC(=O)CC(C)(C)C(=O)O)C(C)(C)[C@@H]5CC[C@]43C)[C@@H]12`, the IC50 in data set [1] amounted to 0.0059 µM. In addition, the outcome in data set [2] was inactive. Moreover, the “Ratio IC50” value in data set [3] is 15. For the same molecule, in the data set with Liver microsomes, the t1/2 was 5.45 h. For the same molecule, the cytotoxic concentration (CC50) in the data set on MT4 is 13.2 µM. Also, the result in data set [4] was Active. The remaining at 1 h, 1 µM in [5] was 86.2%. Also, the selectivity ratio in [6] is 2240.
With `C=C(C)[C@@H]1CC[C@]2(C(=O)N3CCN(CCCC(=O)O)CC3)CC[C@]3(C)[C@H](CC[C@@H]4[C@@]5(C)CC[C@H](OC(=O)CC(C)(C)C(=O)O)C(C)(C)[C@@H]5CC[C@]43C)[C@@H]12`, in [1], the half-maximal inhibitory concentration (IC50) was 0.011 µM. In addition, the outcome in data set [2] was inactive. The Ratio IC50 in data set [3] stood at 7.9. Besides, the midpoint of cytotoxicity with MT4, the CC50, lay at 13 µM. For the same molecule, the selectivity ratio in data set [6] was found to be 1180.
Take `C=C(C)[C@@H]1CC[C@]2(C(=O)OCCCCCC)CC[C@]3(C)[C@H](CC[C@@H]4[C@@]5(C)CC[C@H](OC(=O)CC(C)(C)C(=O)O)C(C)(C)[C@@H]5CC[C@]43C)[C@@H]12`: the IC50 in data set [1] amounted to 1.8 µM. Besides, the outcome in [2] was inactive. The molecule further came in with a CC50 with MT4 of 14.8 µM. Besides, the outcome in data set [4] was Active. In addition, the selectivity ratio in data set [6] worked out at 8.3.
In the same order, the values of `C=C(C)[C@@H]1CC[C@]2(C(=O)OCCC)CC[C@]3(C)[C@H](CC[C@@H]4[C@@]5(C)CC[C@H](OC(=O)CC(C)(C)C(=O)O)C(C)(C)[C@@H]5CC[C@]43C)[C@@H]12` are 0.088 µM, “inactive”, 10.4 µM, “Active” and 118.
Take `C=C(C)[C@@H]1CC[C@]2(C(=O)O)CC[C@]3(C)[C@H](CC[C@@H]4[C@@]5(C)CC[C@H](OC(=O)CC(C)(C)C(=O)O)C(C)(C)[C@@H]5CC[C@]43C)[C@@H]12` [BEVIRIMAT]: in data set [1], the IC50 came out at 0.087 µM. Also, the outcome in [2] was inactive. Moreover, the “beta t1/2” value in the data set listed under Homo sapiens came to 56.3 h. The molecule also had a cytotoxic concentration (CC50) with MT4 of 14.2 µM. The selectivity ratio in data set [6] amounted to 171.
In the case of `C=C(C)[C@@H]1CC[C@]2(C(=O)N3CCC(CCCC(=O)NCCCN4CCOCC4)CC3)CC[C@]3(C)[C@H](CC[C@@H]4[C@@]5(C)CC[C@H](OC(=O)CC(C)(C)C(=O)O)C(C)(C)[C@@H]5CC[C@]43C)[C@@H]12`, the concentration for half-maximal inhibition (IC50) in data set [1] came out at 0.031 µM. Moreover, in data set [2], the result was inactive. The “Ratio IC50” value in [3] was 3. In the data set with MT4, this molecule came in with a half-maximal cytotoxic concentration (CC50) of 10 µM. Further, the selectivity ratio in data set [6] turned out to be 321.
In the case of `C=C(C)[C@@H]1CC[C@]2(C(=O)OCOCCOC)CC[C@]3(C)[C@H](CC[C@@H]4[C@@]5(C)CC[C@H](OC(=O)CC(C)(C)C(=O)O)C(C)(C)[C@@H]5CC[C@]43C)[C@@H]12`, the IC50 in [1] is 0.046 µM. The result in [2] was inactive. Also, in [3], the “Ratio IC50” value was found to be 2. In addition, in the data set on MT4, it took 12.1 µM to reach half-maximal cytotoxicity (CC50). In addition, in [4], the outcome was Active. Also, the selectivity ratio in data set [6] worked out at 261.
Regarding `C=C(C)[C@@H]1CC[C@]2(C(=O)OCCCCCC(=O)OCC)CC[C@]3(C)[C@H](CC[C@@H]4[C@@]5(C)CC[C@H](OC(=O)CC(C)(C)C(=O)O)C(C)(C)[C@@H]5CC[C@]43C)[C@@H]12`, the concentration for half-maximal inhibition (IC50) in data set [1] came to 0.056 µM. In addition, the outcome in data set [2] was inactive. The molecule also had a CC50 in the data set on MT4 of 8.6 µM. Further, the result in data set [4] was Active. Moreover, the selectivity ratio in [6] came out at 154.
Consider `C=C(C)[C@@H]1CC[C@]2(C(=O)N3CCC(CCCC(=O)NCCN4CCOCC4)CC3)CC[C@]3(C)[C@H](CC[C@@H]4[C@@]5(C)CC[C@H](OC(=O)CC(C)(C)C(=O)O)C(C)(C)[C@@H]5CC[C@]43C)[C@@H]12`, for which the IC50 in [1] worked out at 0.035 µM. The result in [2] was inactive. Also, the “Ratio IC50” value in data set [3] is given as 3. Moreover, the CC50 in the data set on MT4 was 10 µM. Moreover, in [6], the selectivity ratio amounted to 286.
